The target of assay [1] is T1, GABA-A receptor; alpha-1/beta-2/gamma-2 (Rattus norvegicus) (UniProt P18508+P62813+P63138). As to the kind of experiment: Electrophysiological effect on rat alpha-1-beta-2-gamma-2 GABA-A receptor subunits expressed in xenopus laevis oocytes at 10 uM in the absence of GABA. The conditions noted are these: Oocyte. It counts as functional, cell-based. The method, boiled down: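 Rat α1β2γ2 GABAA receptors are expressed in Xenopus oocytes. Steroid at 10 μM is applied alone, without GABA, and the directly gated current is measured. The value is the ratio of steroid-only current to the 2 μM GABA control current. N = 3–6 (12 for one reference steroid), mean ± SEM.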

Assay [2] concerns the target T1, GABA-A receptor; alpha-1/beta-2/gamma-2 (Rattus norvegicus). Kind of assay: Electrophysiological effect on rat alpha-1-beta-2-gamma-2 GABA-A receptor subunits expressed in xenopus laevis oocytes at 1 uM. It counts as functional, cell-based. The note with it: Oocyte. Summed up: (§1)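 Oocytes express rat α1β2γ2 GABAA receptors. The control response uses 2 μM GABA. Steroid is co-applied at 0.1, 1 or 10 μM. The value is the ratio of current with steroid to current without it. N = 3–6 (12 for one reference steroid), mean ± SEM. These are not full concentration-response curves.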

Assay [3] has the same target. As to the kind of experiment: Electrophysiological effect on rat alpha-1-beta-2-gamma-2 GABA-A receptor subunits expressed in xenopus laevis oocytes at 10 uM. The class given is functional, cell-based. The note with it: Oocyte. The method, boiled down: as §1
Assay [4] addresses GABA-A receptor; anion channel. Kind of assay: Displacement of […]-tert-butylbicyclophosphorothionate (TBPS) from Gamma-aminobutyric acid A (GABA-A) receptor of rat brain membranes. It counts as cell membranes, Membrane. The method, boiled down:
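Noncompetitive displacement of [35S]TBPS from the picrotoxin site in rat brain membranes. Full concentration-response curves were fitted for IC50. Data come from duplicate experiments, each run in triplicate, with mean ± SEM reported. Hill coefficients are given.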

Assay [5] deals with T1, GABA-A receptor; alpha-1/beta-2/gamma-2 (Rattus norvegicus). As to the kind of experiment: Electrophysiological effect on rat alpha-1-beta-2-gamma-2 GABA-A receptor subunits expressed in xenopus laevis oocytes at 0.1 uM. The class given is functional, cell-based. The conditions noted are these: Oocyte. The method, boiled down:
as §1

pIC50: −log10 of the molar value.

Here are results for 12 molecules from ChEMBL document CHEMBL1133108, “Neurosteroid analogues. 8. Structure-activity studies of N-acylated 17a-aza-D-homosteroid analogues of the anesthetic steroids (3alpha, 5alpha)- and (3alpha,5beta)-3-hydroxypregnan-20-one” (J Med Chem, 2000).

Consider `CC(=O)[C@H]1CC[C@H]2[C@@H]3CC[C@@H]4C[C@H](O)CC[C@]4(C)[C@H]3CC[C@]12C` [ELTANOLONE], for which the Activity in assay [1] stood at 0.01; in assay [2], 1.92; in assay [3] it was 4.3; in assay [5] it was 0.97. Moreover, the pIC50 in assay [4] is 7.15.
For `C[C@]12CCC3C(CC[C@@H]4C[C@H](O)CC[C@]34C)C1CCCN2C(=O)CO` (some centres undefined) the same measures were 0.1, 1.57, 3.87, 1.36 and 6.03.
As for `CC(=O)[C@H]1CC[C@H]2[C@@H]3CC[C@H]4C[C@H](O)CC[C@]4(C)[C@H]3CC[C@]12C` [BREXANOLONE], the Activity in assay [1] came out at 0.37; in assay [2], 3.89; in assay [3], 9.65; in assay [5], 1.26. The same molecule showed a pIC50 in assay [4] of 7.13.
Regarding `C[C@@]1(O)CC[C@]2(C)C3CC[C@@]4(C)C(CCCN4C(=O)CO)C3CC[C@H]2C1` (some centres undefined), the Activity in assay [1] came out at 0.2; in assay [2] it was 1.22; in assay [3], 6.5; in assay [5] it was 1. The pIC50 in assay [4] is 6.26.
For `CC(=O)N1CCCC2C3CC[C@H]4C[C@](C)(O)CC[C@]4(C)C3CC[C@@]21C` (some centres undefined) the same measures were 0.05, 1.04, 1.99, 0.96 and 5.58.
Turning to `CC(=O)N1CCCC2C3CC[C@@H]4C[C@H](O)CC[C@]4(C)C3CC[C@@]21C` (some centres undefined), the Activity in assay [1] was found to be 0.01; in assay [2] it was 1.04; in assay [3], 1.18; in assay [5], 1.37.
In the case of `C[C@]12CCC3C(CC[C@H]4C[C@H](O)CC[C@]34C)C1CCCN2C(=O)CO` (some centres undefined), the Activity was determined as 0.49 in assay [1], 1.73 in assay [2], 8.09 in assay [3] and 1.17 in assay [5]. Moreover, the pIC50 in assay [4] was 7.35.
For `CC(=O)N1CCCC2C3CC[C@H]4C[C@H](O)CC[C@]4(C)C3CC[C@@]21C` (some centres undefined) the same measures were 0.05, 1.66, 3.74, 1.21 and 6.70.
On to `C[C@]12CC[C@@H](O)C[C@H]1CC[C@@H]1[C@@H]2CC[C@]2(C)[C@@H](C(=O)CO)CC[C@@H]12`, for which the Activity in assay [1] amounted to 0.19; in assay [2] it was 2.37; in assay [3] it was 5.43; in assay [5], 1.21. The pIC50 in assay [4] was 6.92.
In the same order, the values of `C[C@]12CC[C@@H](O)C[C@@H]1CC[C@@H]1[C@@H]2CC[C@]2(C)[C@@H](C(=O)CO)CC[C@@H]12` are 1.67, 4.55, 11.8, 1.3 and 7.41.
In the same order, the values of `C[C@]12CCC3C(CC[C@H]4C[C@H](O)CC[C@]34C)C1CCCN2C(=O)C(F)(F)F` (some centres undefined) are 0.5, 1.91, 10.1, 1.11 and 6.37.
Take `C[C@]12CCC3C(CC[C@@H]4C[C@H](O)CC[C@]34C)C1CCCN2C(=O)C(F)(F)F` (some centres undefined): the Activity in assay [1] is 0.02; in assay [2], 0.96; in assay [3], 1.12; in assay [5] it was 0.98. In assay [4], this molecule showed a pIC50 of 5.21.

For orientation: pIC50 means −log10 of the IC50, conventionally taken in molar units. A lower pIC50 goes with a high IC50.
